According to PMC10950693 (International Journal for Parasitology: Drugs and Drug …, 2024):

Assay: Cytotoxicity against murine macrophages, alamarBlue, 24 h
Format: cell-based
Details: mouse, J774A.1 murine macrophages
Method in brief: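 J774A.1 macrophages were kept in DMEM with 10% FBS at 37 °C, 5% CO2. Cells were seeded at 10^4/well and allowed 3–4 h to adhere. Serial dilutions were added with 10% alamarBlue for 24 h at 37 °C, 5% CO2, then fluorescence was read. CC50 was derived by four-parameter variable-slope nonlinear regression.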

Compound	CC50 at 24 h [µM]
O=C(Cn1ccnc1[N+](=O)[O-])NCc1ccccc1 [B, benznidazole]	399.9 ± 1.4
CCCCCCCCCCCCCCCCOP(=O)([O-])OCC[N+](C)(C)C [M, miltefosine]	72.2 ± 8.85
